{"data": "Results collected from several papers", "target": "Phosphatidylinositol 4,5-bisphosphate 3-kinase catalytic subunit gamma isoform (PIK3CG, Homo sapiens, UniProt P48736)"}
{"Structure (SMILES)": "Cc1ccc(C(=O)Nc2ccc(CN3CCN(C)CC3)c(C(F)(F)F)c2)cc1C#Cc1cnc2cccnn12", "observed": "enzyme activity", "action": "inhibitor", "tested at": "23.5 nM", "measurement": "remaining activity", "value": "85%"}
{"Structure (SMILES)": "CO[C@@H](C)c1c(Nc2ccc([C@@H](N(C)C(=O)C3CCS(=O)(=O)CC3)C(F)(F)F)cc2)cnc2cc(Cl)nn12", "observed": "cell-free assay", "method": "competition with immobilised ligand", "tested at": "1 µM", "measurement": "remaining binding", "value": "87%"}
{"Structure (SMILES)": "CCCS(=O)(=O)Nc1ccc(F)c(C(=O)c2c[nH]c3ncc(-c4ccc(Cl)cc4)cc23)c1F", "observed": "enzyme activity", "action": "inhibitor", "tested at": "1 µM", "measurement": "inhibition", "value": "< 10%"}
{"Structure (SMILES)": "Cc1ccc(C(=O)NCc2ccsc2)cc1C#Cc1cn(C(C)C)c2ncnc(N)c12", "observed": "enzyme activity", "action": "inhibitor", "tested at": "1 µM", "measurement": "activity vs control", "value": "96%"}
{"Structure (SMILES)": "CCc1ccccc1C(=O)Nc1n[nH]c2c(C)c(F)c(C3C(C#N)=C(C)N(C)C(C)=C3C#N)cc12", "observed": "cell-free assay", "method": "competition with immobilised ligand", "tested at": "1 µM", "measurement": "remaining binding", "value": "100%"}
{"Structure (SMILES)": "COc1cc(-c2cc(-c3ccc(N4CCNCC4)cc3)cnc2C)cc(OC)c1OC", "observed": "enzyme activity", "action": "inhibitor", "tested at": "0.1 µM", "measurement": "inhibition", "value": "14%"}
{"Structure (SMILES)": "O=C(CSc1nc2nccnc2c(=O)n1CCc1ccccc1)Nc1ccccc1", "observed": "enzyme activity", "action": "inhibitor", "tested at": "10 µM", "measurement": "inhibition", "value": "< 20%"}
{"Structure (SMILES)": "Cc1cc(-n2nc(Cc3cc(F)cc(C(F)(F)F)c3)nc2C)ccc1C(N)=O", "observed": "cell-free assay", "method": "competition with immobilised ligand", "tested at": "1 µM", "measurement": "remaining binding", "value": "79%"}
{"Structure (SMILES)": "O=S(=O)(Nc1cc(Sc2ncn[nH]2)c(O)c2ccccc12)c1ccc(-c2ccccc2)cc1", "observed": "enzyme activity", "action": "inhibitor", "tested at": "1 µM", "measurement": "remaining activity", "value": "≥ 75%"}
{"Structure (SMILES)": "Cc1c(NC(=O)c2cc(C(N)=O)nc3cc(F)ccc23)c(C(F)(F)F)nn1Cc1ccc(C#N)cc1", "observed": "cell-free assay", "method": "competition with immobilised ligand", "tested at": "1 µM", "measurement": "remaining binding", "value": "80%"}
{"Structure (SMILES)": "Cc1ccc(NC(=O)c2ccc(C)c(C(F)(F)F)c2)cc1C#Cc1nn(C2CCC(O)CC2)c2ncnc(N)c12 (stereo not drawn)", "observed": "enzyme activity", "action": "inhibitor", "tested at": "10 µM", "measurement": "remaining activity", "value": "87%"}
{"Structure (SMILES)": "CS(=O)(=O)Nc1cccc(-c2csc(NC(=O)CSc3nc4nccnc4c(=O)n3CCc3ccccc3)n2)c1", "observed": "enzyme activity", "action": "inhibitor", "tested at": "10 µM", "measurement": "inhibition", "value": "20%"}
